# Data from ChEMBL document CHEMBL1123284, “Structure-activity relationships for the competitive angiotensin antagonist [sarcosine,O-methyltyrosine4]angiotensin II (sarmesin)” (J Med Chem, 1986).
# Columns and labels:
# [1] = target: T1, Angiotensin II receptor (Rattus norvegicus) (UniProt P29089+P25095+P35351); experiment: Angiotensin II receptor agonist activity was tested in rat isolated uterus assay using [Asp1,Ile5]ANG II (human angiotensin II) as the standard; type: functional, tissue-based
# Summary of the method: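 Uterine horns from diethylstilbestrol-primed virgin Sprague-Dawley rats (150–250 g), defatted and halved. Each half held at 1 g tension in a 3-mL bath at pH 7.0, oxygen-gassed (150 mM NaCl, 5.6 mM KCl, 0.18 mM CaCl2, 1.8 mM NaHCO3, 1.4 mM glucose). Contractions recorded isotonically. Agonism measured by matching each response to an equivalent response to human ANG II. Mean ± SEM.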
# Angiotensin II receptor = target: T2, Angiotensin II receptor (Rattus norvegicus, UniProt P29089+P25095+P35351); experiment: Angiotensin II receptor antagonist activity was tested in rat isolated uterus assay using [Asp1,Ile5]ANG II (human angiotensin II) as the standard; type: functional, tissue-based
# T2 sequence (P29089 whole entry): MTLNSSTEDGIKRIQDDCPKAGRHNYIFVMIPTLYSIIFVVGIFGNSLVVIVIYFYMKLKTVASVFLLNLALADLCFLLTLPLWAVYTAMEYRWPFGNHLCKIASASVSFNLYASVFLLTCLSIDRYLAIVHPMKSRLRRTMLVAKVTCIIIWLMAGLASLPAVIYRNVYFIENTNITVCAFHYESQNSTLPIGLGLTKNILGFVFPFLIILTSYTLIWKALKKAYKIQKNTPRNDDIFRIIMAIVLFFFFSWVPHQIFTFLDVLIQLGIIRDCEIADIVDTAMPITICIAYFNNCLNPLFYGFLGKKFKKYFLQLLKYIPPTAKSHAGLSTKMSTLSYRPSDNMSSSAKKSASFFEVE
# T2 sequence (P25095 whole entry): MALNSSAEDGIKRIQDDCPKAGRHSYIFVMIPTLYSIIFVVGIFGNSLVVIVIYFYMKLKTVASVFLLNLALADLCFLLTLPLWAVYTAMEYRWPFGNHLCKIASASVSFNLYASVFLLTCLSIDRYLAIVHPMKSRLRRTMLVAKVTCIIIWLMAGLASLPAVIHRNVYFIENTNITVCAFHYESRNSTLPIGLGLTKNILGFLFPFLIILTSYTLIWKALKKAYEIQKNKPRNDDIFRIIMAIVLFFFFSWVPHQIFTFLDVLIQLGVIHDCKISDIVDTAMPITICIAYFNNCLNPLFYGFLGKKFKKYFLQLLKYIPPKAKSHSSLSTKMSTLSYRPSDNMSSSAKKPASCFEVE
# T2 sequence (P35351 whole entry): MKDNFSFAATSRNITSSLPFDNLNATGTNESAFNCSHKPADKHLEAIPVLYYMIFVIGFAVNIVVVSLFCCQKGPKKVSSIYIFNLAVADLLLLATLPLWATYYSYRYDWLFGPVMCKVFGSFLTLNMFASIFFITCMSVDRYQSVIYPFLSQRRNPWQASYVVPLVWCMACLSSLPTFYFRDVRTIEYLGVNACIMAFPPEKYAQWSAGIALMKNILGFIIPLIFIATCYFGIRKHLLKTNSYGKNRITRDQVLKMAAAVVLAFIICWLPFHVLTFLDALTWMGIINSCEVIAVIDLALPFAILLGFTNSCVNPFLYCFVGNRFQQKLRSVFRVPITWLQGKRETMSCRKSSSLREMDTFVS
# Summary of the method: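 Defatted, halved uterine horns from diethylstilbestrol-primed virgin Sprague-Dawley rats (150–250 g), at 1 g tension in a 3-mL bath at pH 7.0, oxygen-gassed (150 mM NaCl, 5.6 mM KCl, 0.18 mM CaCl2, 1.8 mM NaHCO3, 1.4 mM glucose). Isotonic recording of contraction. pA2 is the negative log of the antagonist concentration that cuts the response to an EC50 dose of human ANG II down to the response to half the EC50 dose. Mean ± SEM.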
# [2] = target: T1, Angiotensin II receptor (Rattus norvegicus); experiment: Compound was evaluated for the antagonistic activity against rat Angiotensin II receptor by using isometric bioassay system; type: functional
Activity [1],pA2 (Angiotensin II receptor),Activity [2],SMILES
< 0.1%,,,"CC[C@H](C)[C@H](NC(=O)C1CCCN1C(=O)[C@H](Cc1c[nH]cn1)NC(=O)[C@@H](NC(=O)[C@H](Cc1ccc(O)cc1)NC(=O)[C@@H](NC(=O)[C@H](CCCN=C(N)N)NC(=O)CNC)C(C)C)[C@@H](C)CC)C(=O)O (single isomer, unassigned)"
,< 6,,CC[C@H](C)[C@H](NC(=O)[C@H](Cc1ccc(OC)cc1)NC(=O)[C@@H](NC(=O)[C@H](CCCN=C(N)N)NC(=O)[C@H](C)N)C(C)C)C(=O)N[C@@H](Cc1c[nH]cn1)C(=O)N1CCC[C@H]1C(=O)N[C@@H](Cc1ccccc1)C(=O)O
< 0.1%,6.7,,CC[C@H](C)[C@H](NC(=O)[C@@H]1CCCN1C(=O)[C@H](Cc1c[nH]cn1)NC(=O)[C@@H](NC(=O)[C@H](Cc1ccccc1)NC(=O)[C@@H](NC(=O)[C@H](CCCN=C(N)N)NC(=O)CNC)C(C)C)[C@@H](C)CC)C(=O)O
22%,7.9,,CC[C@H](C)[C@H](NC(=O)[C@H](Cc1ccccc1)NC(=O)[C@@H](NC(=O)[C@H](CCCN=C(N)N)NC(=O)CNC)C(C)C)C(=O)N[C@@H](Cc1c[nH]cn1)C(=O)N1CCC[C@H]1C(=O)N[C@@H](Cc1ccccc1)C(=O)O
,< 5,,CC[C@H](C)[C@H](NC(=O)[C@@H]1C[C@@H](O)CN1C(=O)[C@@H](NC(=O)[C@H](CCCN=C(N)N)NC(=O)CNC)C(C)C)C(=O)N[C@@H](Cc1c[nH]cn1)C(=O)N1CCC[C@H]1C(=O)N[C@@H](Cc1ccccc1)C(=O)O
,< 6,,CC[C@H](C)[C@H](NC(=O)[C@H](Cc1ccc(OC)cc1)NC(=O)[C@@H](NC(=O)[C@H](CCCN=C(N)N)NC(=O)[C@@H]1CCCN1)C(C)C)C(=O)N[C@@H](Cc1c[nH]cn1)C(=O)N1CCC[C@H]1C(=O)N[C@@H](Cc1ccccc1)C(=O)O
< 0.1%,,,CC[C@H](C)[C@H](NC(=O)[C@H]1CCCN1C(=O)[C@H](Cc1c[nH]cn1)NC(=O)[C@@H](NC(=O)[C@@H](Cc1ccc(O)cc1)NC(=O)[C@@H](NC(=O)[C@H](CCCN=C(N)N)NC(=O)CNC)C(C)C)[C@@H](C)CC)C(=O)O
< 0.1%,< 5.5,,CC[C@H](C)[C@H](NC(=O)[C@@H](Cc1ccccc1)NC(=O)[C@@H](NC(=O)[C@H](CCCN=C(N)N)NC(=O)CNC)C(C)C)C(=O)N[C@@H](Cc1c[nH]cn1)C(=O)N1CCC[C@@H]1C(=O)N[C@@H](Cc1ccccc1)C(=O)O
< 0.1%,< 5,,CC[C@H](C)[C@H](NC(=O)[C@H]1CCCN1C(=O)[C@H](Cc1c[nH]cn1)NC(=O)[C@@H](NC(=O)[C@@H](Cc1ccccc1)NC(=O)[C@@H](NC(=O)[C@H](CCCN=C(N)N)NC(=O)CNC)C(C)C)[C@@H](C)CC)C(=O)O
,< 6,,CC[C@H](C)[C@H](NC(=O)[C@@H](NC(=O)[C@H](CCCN=C(N)N)NC(=O)CNC)C(C)C)C(=O)N[C@H](C(=O)N[C@@H](Cc1c[nH]cn1)C(=O)N1CCC[C@H]1C(=O)N[C@@H](Cc1ccccc1)C(=O)O)[C@@H](C)CC
2%,,,CC[C@H](C)[C@H](NC(=O)[C@@H](Cc1ccc(O)cc1)NC(=O)[C@@H](NC(=O)[C@H](CCCN=C(N)N)NC(=O)CNC)C(C)C)C(=O)N[C@@H](Cc1c[nH]cn1)C(=O)N1CCC[C@@H]1C(=O)N[C@@H](Cc1ccccc1)C(=O)O
2%,,,CC[C@H](C)[C@H](NC(=O)[C@@H](NC(=O)[C@@H](NC(=O)[C@H](CCCN=C(N)N)NC(=O)CNC)C(C)C)[C@H](C)O)C(=O)N[C@@H](Cc1c[nH]cn1)C(=O)N1CCC[C@@H]1C(=O)N[C@@H](Cc1ccccc1)C(=O)O
< 0.1%,,,CC[C@H](C)[C@H](NC(=O)[C@@H]1C[C@@H](O)CN1C(=O)[C@@H](NC(=O)[C@H](CCCN=C(N)N)NC(=O)CNC)C(C)C)C(=O)N[C@@H](Cc1c[nH]cn1)C(=O)N1CCC[C@@H]1C(=O)N[C@@H](Cc1ccccc1)C(=O)O
0.2%,,,CC[C@H](C)[C@H](NC(=O)[C@@H](NC(=O)[C@H](CCCN=C(N)N)NC(=O)CNC)C(C)C)C(=O)N[C@H](C(=O)N[C@@H](Cc1c[nH]cn1)C(=O)N1CCC[C@@H]1C(=O)N[C@@H](Cc1ccccc1)C(=O)O)[C@@H](C)CC
< 0.1%,7.5,8.1,CC[C@H](C)[C@H](NC(=O)[C@H](Cc1ccc(OC)cc1)NC(=O)[C@@H](NC(=O)[C@H](CCCN=C(N)N)NC(=O)CNC)C(C)C)C(=O)N[C@@H](Cc1c[nH]cn1)C(=O)N1CCC[C@H]1C(=O)N[C@@H](Cc1ccccc1)C(=O)O
0.3%,,,CC[C@H](C)[C@H](NC(=O)[C@H](Cc1ccc(OC)cc1)NC(=O)[C@@H](NC(=O)[C@H](CCCN=C(N)N)NC(=O)[C@@H]1CCCN1)C(C)C)C(=O)N[C@@H](Cc1c[nH]cn1)C(=O)N1CCC[C@@H]1C(=O)N[C@@H](Cc1ccccc1)C(=O)O
< 0.1%,,,CC[C@H](C)[C@H](NC(=O)[C@H](Cc1ccc(OC)cc1)NC(=O)[C@@H](NC(=O)[C@H](CCCN=C(N)N)NC(=O)[C@H](C)N)C(C)C)C(=O)N[C@@H](Cc1c[nH]cn1)C(=O)N1CCC[C@@H]1C(=O)N[C@@H](Cc1ccccc1)C(=O)O
0.2%,< 6,,CCOc1ccc(C[C@H](NC(=O)[C@@H](NC(=O)[C@H](CCCN=C(N)N)NC(=O)CNC)C(C)C)C(=O)N[C@H](C(=O)N[C@@H](Cc2c[nH]cn2)C(=O)N2CCC[C@H]2C(=O)N[C@@H](Cc2ccccc2)C(=O)O)[C@@H](C)CC)cc1
,< 6.5,,CC[C@H](C)[C@H](NC(=O)[C@@H](Cc1ccc(O)cc1)NC(=O)[C@@H](NC(=O)[C@H](CCCN=C(N)N)NC(=O)CNC)C(C)C)C(=O)N[C@@H](Cc1c[nH]cn1)C(=O)N1CCC[C@H]1C(=O)N[C@@H](Cc1ccccc1)C(=O)O
,< 6,,CC[C@H](C)[C@H](NC(=O)[C@@H](NC(=O)[C@@H](NC(=O)[C@H](CCCN=C(N)N)NC(=O)CNC)C(C)C)[C@@H](C)O)C(=O)N[C@@H](Cc1c[nH]cn1)C(=O)N1CCC[C@H]1C(=O)N[C@@H](Cc1ccccc1)C(=O)O
< 0.1%,6.6,,CC[C@H](C)[C@H](NC(=O)[C@@H]1CCCN1C(=O)[C@H](Cc1c[nH]cn1)NC(=O)[C@@H](NC(=O)[C@H](Cc1ccc(OC)cc1)NC(=O)[C@@H](NC(=O)[C@H](CCCN=C(N)N)NC(=O)CNC)C(C)C)[C@@H](C)CC)C(=O)O
